Only some compounds are listed: those with a hit (about 5.8% of all), similar ones and a draw of the others.
Tcruzi prolif – T. cruzi intracellular proliferation inhibitors, primary screen, cell-based, beta-gal Tulahuen parasites, NIH3T3 host, luminescence; T. cruzi beta-gal in NIH3T3, GalScreen luminescence, 90 h; inhibition, % at 8.34 µM; 77,000 compounds, 5.9% hits;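 active = mean inhibition above about 93%, with at least 55% of replicates each passing it, limit read from the data, passing the limit was not always enough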
IDH1 R132H inh – inhibitors of IDH1 R132H reductase, primary screen, biochemical, plate reader, single point | Isocitrate dehydrogenase [NADP] cytoplasmic (Homo sapiens), O75874 | diaphorase/resazurin fluorescence, 60 min | inhibition, % at 10 µM | 70,000 compounds, 0.18% hits; in the data active = inhibition above about 34%;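 also: 0% = DMSO and 100% = no enzyme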
Target sequence (O75874 whole entry R132H): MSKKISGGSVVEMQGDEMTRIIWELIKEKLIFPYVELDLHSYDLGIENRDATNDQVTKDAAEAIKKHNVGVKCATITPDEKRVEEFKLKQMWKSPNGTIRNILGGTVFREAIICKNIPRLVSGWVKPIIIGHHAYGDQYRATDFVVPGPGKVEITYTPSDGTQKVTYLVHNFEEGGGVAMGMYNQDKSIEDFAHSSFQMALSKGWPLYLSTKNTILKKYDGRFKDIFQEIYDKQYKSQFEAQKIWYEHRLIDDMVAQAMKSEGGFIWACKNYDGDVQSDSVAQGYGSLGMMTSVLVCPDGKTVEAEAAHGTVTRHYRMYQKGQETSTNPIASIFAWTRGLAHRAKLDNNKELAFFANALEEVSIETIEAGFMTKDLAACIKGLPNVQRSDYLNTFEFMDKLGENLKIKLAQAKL
KDM4C inh – inhibitors of GASC-1 (KDM4C) histone demethylase, primary screen, biochemical, single concentration HTS. Lysine-specific demethylase 4C (Homo sapiens), Q9H3R0. GST-KDM4C 2-372, H3K9me3 peptide, LANCE TR-FRET. inhibition, % at 12.5 µM. 96,000 compounds, 0.15% hits;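 active = mean replicate inhibition above about 25%, with at least 55% of replicates also reaching it, limit read from the data, passing the limit was not always enough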
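System – N-terminal GST-fused human GASC-1 (KDM4C) fragment, residues 2-372 · Input – enzyme final amount 10 nM · Technique – LANCE TR-FRET, Eu antibody, ULight-streptavidin, EDTA, ex 340 nm, em 618/671 nm · Medium – HEPES buffer, pH 7.5, plus ascorbate · Incubation – enzyme reaction 30 min, then detection 60 min, both room temperature · Reagent – H3K9me3 peptide with Fe(II)/2OG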
Pf Dd2 growth – P. falciparum Dd2 growth inhibitors, primary screen, SYBR Green fluorescence, single dose replicates; activity change, % at 10 µM; AID 1159554, 2015; 94,000 compounds, 2.3% hits; 72 h; hits give low values; in the data active = activity change below about -80%
* marks the source's active call; other numbers are inactive results; . = not tested or not shown.

SMILES | Tcruzi prolif | IDH1 R132H inh | KDM4C inh | Pf Dd2 growth
C[C@H](CO)N1C[C@H](C)[C@@H](CN(C)CC2CCCCC2)Oc2ccc(NC(=O)Nc3ccc4c(c3)OCO4)cc2CC1=O | 16.0 | . | -0.4 | -41.3
COc1ccc(S(=O)(=O)Nc2ccc3c(c2)C(=O)N([C@H](C)CO)C[C@H](C)[C@@H](CN(C)S(=O)(=O)c2ccc(OC)cc2)O3)cc1 | . | 1.3 | 1.6 | -85.5*
C[C@@H]1CN([C@@H](C)CO)C(=O)Cc2cc(NC(=O)Nc3ccc(F)cc3)ccc2O[C@H]1CN(C)Cc1ccncc1 | 67.9 | 34.4* | 0.7 | 7.9
COCC(=O)N1CCC2(CC1)CN(Cc1ccccc1F)[C@H](CO)c1[nH]c3cc(OC)ccc3c12 | . | . | 0.1 | -88.6*
Cc1ccc(S(=O)(=O)N(C)C[C@@H]2OCCCC[C@@H](C)Oc3ccc(NC(=O)Nc4ccc(F)cc4)cc3C(=O)N([C@H](C)CO)C[C@@H]2C)cc1 | . | -0.5 | . | -83.5*
COc1cccc(S(=O)(=O)N(C)C[C@H]2OCc3ccccc3-c3c(n(C)c4ccccc34)C(=O)N([C@@H](C)CO)C[C@H]2C)c1 | 74.2 | 0.0 | -2.7 | -74.9
CC(C)NC(=O)Nc1ccc2c(c1)C(=O)N([C@@H](C)CO)C[C@H](C)[C@H](CN(C)S(=O)(=O)c1ccc(Cl)cc1)OCCCC[C@@H](C)O2 | 49.5 | -3.9 | -2.3 | -83.3*
COc1ccc2c3c(n(C)c2c1)[C@H](CO)N(C(=O)C1CCC1)CC31CCN(C(=O)CN(C)C)CC1 | . | . | -0.2 | -81.5*
COc1ccc2c3c(n(C)c2c1)[C@@H](CO)N(C(=O)C1CCC1)CC31CCN(C(=O)Nc2cccc(F)c2)CC1 | . | . | -1.2 | -85.8*
CCC(=O)N1CC2(C1)CN(S(=O)(=O)c1ccccc1)[C@H](CO)c1[nH]c3cc(OC)ccc3c12 | . | . | 3.0 | -16.9
C[C@@H]1CCCCO[C@H](CN(C)C)[C@@H](C)CN([C@H](C)CO)C(=O)c2cc(NC(=O)Nc3cccc4ccccc34)ccc2O1 | 69.0 | . | 5.4 | 23.3
CCC(C)C(O)C(C)(O)/C=C/C1=CC2=CC(=O)C(C)(O)C(O)C2CO1 (stereo not given) | . | 0.6 | . | .
O=C(Nc1ccccc1F)N1CCCCN2[C@@H](CO)[C@@H](c3ccc(-c4cccnc4)cc3)[C@@H]2C1 | 77.8 | . | 0.0 | -23.5
Cc1ccc(CN2C(=O)C(O)(CC(=O)c3c(C)coc3C)c3cc(Cl)ccc32)cc1 (stereo not given) | . | 0.3 | . | .
C/C=C/c1ccc2c(c1)O[C@H](CN(C)Cc1ccc(C(=O)O)cc1)[C@@H](C)CN([C@H](C)CO)S2(=O)=O | . | 6.4 | 1.9 | -85.9*
C[C@@H]1CN([C@@H](C)CO)C(=O)c2cccc(NC(=O)Nc3ccccc3)c2O[C@@H]1CN(C)C(=O)Nc1ccc(F)cc1 | 45.3 | 1.5 | -0.6 | -91.3*
COc1cccc(S(=O)(=O)N(C)C[C@@H]2OCc3ccccc3-c3c(n(C)c4ccccc34)C(=O)N([C@H](C)CO)C[C@@H]2C)c1 | 73.6 | . | -4.2 | -88.9*
CN1c2ccc(C#Cc3cccnc3)cc2[C@@H]2[C@@H](CCN2S(=O)(=O)c2ccccc2F)[C@@H]1CO | 101.5 | . | -1.3 | -87.9*
COc1ccc(NC(=O)Nc2cccc3c2O[C@H](CN(C)C(=O)Nc2cccc4ccccc24)[C@H](C)CN([C@@H](C)CO)C3=O)cc1 | 11.5 | 0.2 | -1.3 | -88.0*
CCCC#Cc1cnc2c(c1)C(=O)N([C@H](C)CO)C[C@H](C)[C@H](CN(C)S(=O)(=O)c1ccccc1)O2 | 46.3 | 0.9 | 0.2 | -53.9
Nc1nnc(SCC(=O)Nc2cccc(Cl)c2Cl)s1 | . | 0.4 | . | .
COc1ccc(C#Cc2ccc([C@@H]3[C@@H](CO)N4CCCCN(C(=O)Nc5ccccc5)C[C@H]34)cc2)cc1 | 68.5 | . | -2.9 | -77.6
C[C@@H]1CN([C@@H](C)CO)C(=O)c2cccc(NS(=O)(=O)c3ccccc3)c2O[C@@H]1CN(C)Cc1ccc(C(=O)Nc2ccccc2N)cc1 | 80.7 | . | -1.9 | -91.8*
